Here are results for eleven compounds from ChEMBL document CHEMBL1255528, “Chemical investigation of drug-like compounds from the Australian tree, Neolitseadealbata” (Bioorg Med Chem Lett, 2010).

Structures can show the parent of a compound that is named as a salt. A value given as a limit tells only on which side of the number the result lay.

Data set [1] deals with MCF7. Briefly: Cytotoxicity against human MCF7 cells after 72 hrs by alamar blue assay. It is filed as functional, cell-based. To be noted: MCF7, 72 h. In short, it runs like this: (§1)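 Screened across a human panel: A549 lung adenocarcinoma, HeLa cervical adenocarcinoma, MCF-7 breast, LNCaP and PC3 prostate, plus non-cancer HEK 293 embryonic kidney and NFF neonatal foreskin fibroblasts. IC50 reported as mean ± SD of two independent experiments.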
In general terms: The colour change of resazurin is a common sign of viable cells or microbes.

The subject of data set [2] is NFF. Briefly: Cytotoxicity against human NFF after 72 hrs by alamar blue assay. Type of data set: cell-based. The method in brief:
as §1

A further data set relates to PC-3. Briefly: Cytotoxicity against human PC3 cells after 72 hrs by alamar blue assay. It is filed as functional, cell-based. Particulars: PC-3, 72 h. In short, it runs like this:
as §1

The test system of a further data set is LNCaP. Briefly: Cytotoxicity against human LNCAP cells after 72 hrs by alamar blue assay. Type of data set: functional, cell-based. The method in brief: as §1
In a further data set the test system is HeLa. The data set is described as follows: Cytotoxicity against human HeLa cells after 72 hrs by alamar blue assay. It is filed as functional, cell-based. In short, it runs like this: as §1
For the next data set, the system named is A549. The data set is described as follows: Cytotoxicity against human A549 cells after 72 hrs by alamar blue assay. Type of data set: functional, cell-based. Particulars: A549, 72 h. In short, it runs like this:
as §1

Data set [3] in a line: Cytotoxicity against HEK cells after 72 hrs by alamar blue assay. It is filed as cell-based. To be noted: Homo sapiens, HEK293, 72 h. In short, it runs like this:
as §1

The test system of data set [4] is MCF7. Briefly: Cytotoxicity against human MCF7 cells at 100 uM after 72 hrs by alamar blue assay. Type of data set: functional. Particulars: MCF7, 72 h. The method in brief:
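Single-concentration screen on MCF-7 breast cancer cells within the same human cell-line panel. Percent growth inhibition calculated at the one test concentration rather than as an IC50.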

Data set [5] in a line: Cytotoxicity against HEK cells at 100 uM after 72 hrs by alamar blue assay. Type of data set: cell-based, HEK293. Particulars: human; for cytotoxicity at 72 h, 100 µM: HEK cells, read-out: INH. In short, it runs like this:
(§2)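 Non-cancer human cell lines, human embryonic kidney 293 (HEK 293) and neonatal foreskin fibroblasts (NFF), screened in parallel with a panel of five cancer lines. Growth inhibition is reported as percent inhibition at a single test concentration of 100.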

Data set [6] in a line: (§3) Cytotoxicity against human NFF at 100 uM after 72 hrs by alamar blue assay. Type of data set: cell-based. Particulars: NFF cells, read-out: INH. The method in brief:
as §2

The subject of data set [7] is NFF. The description is as §3. Type of data set: cell-based. Particulars: nff, 72 h, 100 µM. In short, it runs like this: as §2

For orientation: IC50 means the point on the concentration scale where inhibition reaches its midpoint. High values mean weaker potency, low ones greater potency. For `Oc1ccc2c(c1)-c1c3c(cc4c1[C@@H](C2)NCC4)OCO3`, the IC50 in the data set on MCF7 [1] is 27.4 µM; in the data set on NFF [2] it was 42.6 µM; in the data set on PC-3 it was 23 µM; with LNCaP, 13.8 µM; in the data set with HeLa it was 4 µM; in the data set with A549 it was 28.2 µM. Further, the IC50 in [3] stood at 59.7 µM.
With `CN1CCc2cc3c(c4c2[C@H]1Cc1ccccc1-4)OCO3`, the IC50 in the data set on MCF7 [1] was 17.7 µM; with NFF [2], 15.2 µM; in the data set with PC-3 it was 7.7 µM; in the data set with LNCaP, 12.7 µM; in the data set with HeLa it was 16.6 µM; with A549 it was 3.4 µM. In [3], this compound came in with an IC50 of 15.9 µM.
One may read the inhibition as the drop in the measured response relative to a control, in per cent. Low values mean little suppression, high ones strong suppression. With `COc1cc2c(cc1O)C[C@@H]1NCCc3cc4c(c-2c31)OCO4`, the IC50 in the data set with NFF [2] was more than 100 µM; in the data set with PC-3, 36.4 µM; in the data set on LNCaP, 27.4 µM; in the data set with HeLa it was 28.1 µM; with A549, 16 µM. This compound yielded an inhibition at 100 µM in the data set with MCF7 [4] of 52%. Moreover, the cytotoxicity at 72 h, 100 µM in data set [5] was 55%.
Regarding `COc1cc2c(cc1O)C[C@@H]1NCCc3cc(O)c(OC)c-2c31`, the half-inhibitory concentration (IC50) in the data set with MCF7 [1], with NFF [2], with PC-3, with LNCaP, in the data set on HeLa and in the data set on A549 was more than 100 µM each time. The IC50 in [3] is more than 100 µM.
`COc1cc2c(cc1O)C[C@H]1c3c(cc(O)c(OC)c3-2)CCN1C`: the IC50 with MCF7 [1], with NFF [2], with PC-3, in the data set on LNCaP, with HeLa and in the data set on A549 was more than 100 µM each time. In data set [3], this compound showed an IC50 of more than 100 µM.
Turning to `COc1ccc2c(c1O)[C@H](Cc1ccc(O)cc1)NCC2`, the IC50 with MCF7 [1], in the data set with NFF [2], in the data set with PC-3, in the data set on LNCaP, with HeLa and in the data set on A549 was more than 100 µM throughout. For the same compound, the IC50 in [3] was more than 100 µM.
Regarding `COc1ccc2c(c1O)[C@H](Cc1ccc(O)cc1)N(C)CC2`, the IC50 in the data set on MCF7 [1], with NFF [2], in the data set with PC-3, in the data set with LNCaP, with HeLa and with A549 was more than 100 µM throughout. The compound further showed an IC50 in data set [3] of more than 100 µM.
On to `C[N@@+]1([O-])CCc2cc3c(c4c2[C@H]1Cc1ccccc1-4)OCO3` (stereo in doubt; 3), for which the IC50 with MCF7 [1], with PC-3, with LNCaP, in the data set with HeLa and with A549 was more than 100 µM in each case. The cytotoxicity at 72 h, 100 µM in data set [6] amounted to 83%; in [5], 61%.
As for `C[N@@+]1([O-])CCc2cc3c(c4c2[C@H]1Cc1ccccc1-4)OCO3.O=C(O)C(F)(F)F` (stereo in doubt; 4), the “inhibition (INH)” value is 66% with NFF [7] and 49% in data set [5] (hek293, 72 h, 100 µM, 72 h).
Take `CC(=O)O[C@H]1C(=O)[C@@]2(C)[C@H]([C@H](OC(=O)c3ccccc3)[C@]3(O)C[C@H](OC(=O)[C@H](O)[C@@H](NC(=O)c4ccccc4)c4ccccc4)C(C)=C1C3(C)C)[C@]1(OC(C)=O)CO[C@@H]1C[C@@H]2O` [PACLITAXEL]: the IC50 in the data set with MCF7 [1] turned out to be 0.0044 µM; in the data set with NFF [2], 0.0047 µM; with HeLa, 0.0089 µM; with A549, 0.0038 µM; in data set [3] it was 0.0039 µM.
In the case of `CC[C@]1(O)C[C@H]2CN(CCc3c([nH]c4ccccc34)[C@@](C(=O)OC)(c3cc4c(cc3OC)N(C=O)[C@H]3[C@@](O)(C(=O)OC)[C@H](OC(C)=O)[C@]5(CC)C=CCN6CC[C@]43[C@@H]65)C2)C1` [VINCRISTINE SULFATE], the IC50 came to 0.011 µM with PC-3 and 0.0029 µM in the data set with LNCaP.
